Laboratory results taken from PubChem BioAssay AID2770 (The Scripps Research Institute Molecular Screening Center, 2010).
Activity calls are given as the source filed them. The rule behind the calls is not given here.

What was measured:
Assay in all cases: calcium influx via other TRP channels, profiling panel, selectivity assay for TRPML3 agonist project, cell-based, Fura-2 calcium ratio, transfected HEK293, SAR round 1 (AID 2770)
mTRPV2 = test system: mTRPV2
Summary of the method: (§1)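 Material: Transfected or mock-transfected HEK293 cells carrying assorted TRP channels | Amount: 20-30 cells per run | Buffer or medium: pH 7.4 HEPES bath solution | Dosing: Single dose, 10 µM | Times: Compound at 20-25 h expression, 2 min recording | Technique: Fura-2 ratiometric calcium imaging | Evaluation: Fura-2 ratio change in intracellular calcium | Replication: n ≥3 independent experiments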

HEK cells = details: at 10 µM, hits give high values
Summary of the method: as §1

mTRPML2 (mucolipin 2) = test system: mTRPML2 (mucolipin 2)
Summary of the method: as §1

[1] = target: Ion channel NompC (Danio rerio) (UniProt Q7T1G6); details: drTRPN1
Summary of the method: as §1

hTRPC3 = test system: hTRPC3
Summary of the method: as §1

hTRPA1 = test system: hTRPA1
Summary of the method: as §1

hTRPM2 = test system: hTRPM2
Summary of the method: as §1

[2] = target: Mucolipin-1 (Homo sapiens) (UniProt Q9GZU1)
Sequence of Mucolipin-1 (Homo sapiens) (Q9GZU1 whole entry, looked up): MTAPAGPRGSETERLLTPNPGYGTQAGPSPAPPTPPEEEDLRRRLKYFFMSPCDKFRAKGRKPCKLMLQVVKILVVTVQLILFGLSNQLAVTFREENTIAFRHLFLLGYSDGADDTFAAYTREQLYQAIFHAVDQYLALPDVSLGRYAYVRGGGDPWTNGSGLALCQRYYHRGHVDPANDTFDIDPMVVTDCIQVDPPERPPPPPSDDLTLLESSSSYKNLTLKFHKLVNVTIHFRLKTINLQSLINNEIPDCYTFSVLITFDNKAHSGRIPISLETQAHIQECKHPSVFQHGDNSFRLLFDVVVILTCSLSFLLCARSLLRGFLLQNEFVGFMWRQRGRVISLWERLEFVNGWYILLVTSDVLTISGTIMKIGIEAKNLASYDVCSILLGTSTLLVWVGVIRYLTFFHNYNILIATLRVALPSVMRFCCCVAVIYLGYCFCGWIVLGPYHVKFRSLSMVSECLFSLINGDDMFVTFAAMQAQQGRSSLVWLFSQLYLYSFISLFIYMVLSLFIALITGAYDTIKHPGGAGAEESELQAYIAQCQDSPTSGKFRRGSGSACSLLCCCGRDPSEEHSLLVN
Summary of the method: as §1

[3] = hTRPML1 (NC) plasma membrane variant

Measured: Fura-2 340/380 ratio change

CC1CCN(S(=O)(=O)c2ccc(C(C)C)cc2)CC1
inactive: mTRPV2 inactive; selective for TRPML3 | HEK cells -0.008 | mTRPML2 (mucolipin 2) inactive; selective for TRPML3 | [1] inactive; selective for TRPML3 | hTRPC3 inactive; selective for TRPML3 | hTRPA1 inactive; selective for TRPML3 | hTRPM2 inactive; selective for TRPML3 | [2]; hTRPML1 inactive; selective for TRPML3 | [2]; [3] inactive; selective for TRPML3

CCOc1ccc(S(=O)(=O)N2CCCCCC2)c2ccccc12
inactive: mTRPV2 inactive; selective for TRPML3 | HEK cells -0.011 | mTRPML2 (mucolipin 2) inactive; selective for TRPML3 | [1] inactive; selective for TRPML3 | hTRPC3 inactive; selective for TRPML3 | hTRPA1 inactive; selective for TRPML3 | hTRPM2 inactive; selective for TRPML3 | [2]; hTRPML1 inactive; selective for TRPML3 | [2]; [3] inactive; selective for TRPML3

Cc1ccc(S(=O)(=O)n2nccc2-c2c(-c3ccc(Cl)cc3)noc2C)cc1
inactive: mTRPV2 inactive; selective for TRPML3 | HEK cells -0.005 | mTRPML2 (mucolipin 2) inactive; selective for TRPML3 | [1] inactive; selective for TRPML3 | hTRPC3 inactive; selective for TRPML3 | hTRPA1 inactive; selective for TRPML3 | hTRPM2 inactive; selective for TRPML3 | [2]; hTRPML1 inactive; selective for TRPML3 | [2]; [3] inactive; selective for TRPML3
